In brackets after ≈: the same amount, converted by molar mass.
What was measured:
[1] = biological target: 72 kDa type IV collagenase (Homo sapiens, UniProt P08253); assay: Inhibition of MMP2
[2] = biological target: Disintegrin and metalloproteinase domain-containing protein 17 (Homo sapiens, UniProt P78536)
Matrilysin = biological target: T1, Matrilysin (Homo sapiens, UniProt P09237); assay: Inhibition of MMP7
T1 sequence (P09237 whole entry): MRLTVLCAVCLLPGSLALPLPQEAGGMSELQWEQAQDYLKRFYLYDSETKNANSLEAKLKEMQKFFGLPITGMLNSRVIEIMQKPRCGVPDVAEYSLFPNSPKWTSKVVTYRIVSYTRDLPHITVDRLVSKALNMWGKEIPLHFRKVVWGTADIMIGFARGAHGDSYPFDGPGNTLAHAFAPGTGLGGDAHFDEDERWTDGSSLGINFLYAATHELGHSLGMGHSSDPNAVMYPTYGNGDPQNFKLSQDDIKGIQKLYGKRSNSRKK

Collagenase 3 = Collagenase 3 (Homo sapiens, UniProt P45452); assay: Inhibition of MMP13
HEK293 = assay: Inhibition of beta-amyloid peptide production in HEK293 cell line; type: functional, cell-based; details: Homo sapiens
[3] = biological target: Matrix metalloproteinase-14 (Homo sapiens, UniProt P50281); assay: Inhibition of MMP14
Interstitial collagenase = biological target: T2, Interstitial collagenase (Homo sapiens, UniProt P03956); assay: Inhibition of MMP1
T2 sequence (P03956 whole entry): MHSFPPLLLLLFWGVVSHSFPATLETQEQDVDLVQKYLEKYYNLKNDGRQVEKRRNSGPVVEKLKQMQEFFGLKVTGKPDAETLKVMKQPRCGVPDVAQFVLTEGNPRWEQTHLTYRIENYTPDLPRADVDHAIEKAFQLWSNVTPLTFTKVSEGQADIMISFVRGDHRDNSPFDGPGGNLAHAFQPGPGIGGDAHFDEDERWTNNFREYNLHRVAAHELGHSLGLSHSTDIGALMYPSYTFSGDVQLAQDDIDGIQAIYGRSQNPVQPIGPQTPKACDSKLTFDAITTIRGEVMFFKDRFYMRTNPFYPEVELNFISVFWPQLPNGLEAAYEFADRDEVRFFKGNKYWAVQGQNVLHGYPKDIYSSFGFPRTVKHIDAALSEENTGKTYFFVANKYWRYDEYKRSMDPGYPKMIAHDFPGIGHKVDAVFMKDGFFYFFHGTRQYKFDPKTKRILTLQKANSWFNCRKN

[4] = biological target: Matrix metalloproteinase-9 (Homo sapiens, UniProt P14780); assay: Inhibition of MMP9
Stromelysin-2 = Stromelysin-2 (Homo sapiens, UniProt P09238); assay: Inhibition of MMP10
[5] = Percent of unbound ligand in Beagle dog at 0.5 mg/kg, po; type: ADME, organism-based, Canis lupus familiaris; parameters: dose 0.5 mg/kg, route oral; details: in vivo
[6] = Oral bioavailability in Beagle dog at 0.5 mg/kg, po; type: ADME, organism-based, Canis lupus familiaris; details: in vivo
In short: (§1)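 Beagle dogs were dosed in cassette format with up to nine other compounds. Doses were kept low to limit interactions: 0.25 mg/kg iv and 0.5 or 1.0 mg/kg po. Pharmacokinetic parameters were derived from these dosings.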

Canis familiaris [7] = assay: Volume of distribution in Beagle dog at 0.5 mg/kg, po; type: ADME, organism-based, Canis lupus familiaris; parameters: dose 0.5 mg/kg, route oral; details: in vivo; in short: as §1
[8] = Half life in Beagle dog at 0.5 mg/kg, po; type: ADME, organism-based, Canis lupus familiaris; parameters: dose 0.5 mg/kg, route oral; details: in vivo; in short: as §1
[9] = Cmax in Beagle dog at 0.5 mg/kg, po; type: ADME, organism-based, Canis lupus familiaris; parameters: dose 0.5 mg/kg, route oral; details: in vivo; in short: as §1
[10] = Clearance in Beagle dog at 0.5 mg/kg, po; type: ADME, organism-based, Canis lupus familiaris; parameters: dose 0.5 mg/kg, route oral; details: in vivo; in short: as §1
[11] = Inhibition of gamma secretase mediated Notch1 signalling in NIH3T3 cells; type: functional, cell-based; details: Mus musculus
In short: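 NIH3T3 cells were grown in DMEM with 10% calf serum, penicillin/streptomycin, 2 mM L-glutamine and 1 mM pyruvate. They were transiently batch-transfected for 24 h with mouse Notch-1 ΔE, vector DNA and a CBF1-luciferase reporter (four tandem CBF1 binding elements). Cells were then replated in defined medium with 0.0125% BSA, treated with serial compound dilutions for 20 h, and read by luciferase luminescence.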

[12] = Solubility at pH 7.4; type: physicochemical; details: buffer
[13] = Oral bioavailability in Beagle dog at 1 mg/kg, po; type: ADME, organism-based, Canis lupus familiaris; details: in vivo
In short: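 Beagle dogs given compounds in cassette format with up to nine other compounds. Doses were kept low to limit interactions: 0.25 mg/kg iv, and 0.5 or 1.0 mg/kg po.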

[14] = Half life in Beagle dog at 1 mg/kg, po; type: ADME, organism-based, Canis lupus familiaris; parameters: dose 1 mg/kg, route oral; details: in vivo; in short: as §1
[15] = Cmax in Beagle dog at 1 mg/kg, po; type: ADME, organism-based, Canis lupus familiaris; parameters: dose 1 mg/kg, route oral; details: in vivo; in short: as §1
Canis familiaris [16] = assay: Volume of distribution in Beagle dog at 1 mg/kg, po; type: ADME, organism-based, Canis lupus familiaris; parameters: dose 1 mg/kg, route oral; details: in vivo; in short: as §1
[17] = Clearance in Beagle dog at 1 mg/kg, po; type: ADME, organism-based, Canis lupus familiaris; parameters: dose 1 mg/kg, route oral; details: in vivo; in short: as §1

Sequence of Stromelysin-2 (P09238 whole entry): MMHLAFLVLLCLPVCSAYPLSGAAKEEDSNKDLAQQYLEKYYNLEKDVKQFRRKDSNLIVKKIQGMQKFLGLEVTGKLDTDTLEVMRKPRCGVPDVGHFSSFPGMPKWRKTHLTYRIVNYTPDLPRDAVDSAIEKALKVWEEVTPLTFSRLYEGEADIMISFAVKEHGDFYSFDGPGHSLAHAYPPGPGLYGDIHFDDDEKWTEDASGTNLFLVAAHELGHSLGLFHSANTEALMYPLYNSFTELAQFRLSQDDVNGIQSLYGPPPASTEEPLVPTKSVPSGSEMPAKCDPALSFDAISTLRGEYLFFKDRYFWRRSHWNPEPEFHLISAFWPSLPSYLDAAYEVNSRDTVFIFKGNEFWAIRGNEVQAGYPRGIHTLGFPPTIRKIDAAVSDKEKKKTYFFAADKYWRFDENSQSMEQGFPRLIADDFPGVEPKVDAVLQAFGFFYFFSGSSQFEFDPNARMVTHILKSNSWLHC
Sequence of Matrix metalloproteinase-9 (P14780 whole entry): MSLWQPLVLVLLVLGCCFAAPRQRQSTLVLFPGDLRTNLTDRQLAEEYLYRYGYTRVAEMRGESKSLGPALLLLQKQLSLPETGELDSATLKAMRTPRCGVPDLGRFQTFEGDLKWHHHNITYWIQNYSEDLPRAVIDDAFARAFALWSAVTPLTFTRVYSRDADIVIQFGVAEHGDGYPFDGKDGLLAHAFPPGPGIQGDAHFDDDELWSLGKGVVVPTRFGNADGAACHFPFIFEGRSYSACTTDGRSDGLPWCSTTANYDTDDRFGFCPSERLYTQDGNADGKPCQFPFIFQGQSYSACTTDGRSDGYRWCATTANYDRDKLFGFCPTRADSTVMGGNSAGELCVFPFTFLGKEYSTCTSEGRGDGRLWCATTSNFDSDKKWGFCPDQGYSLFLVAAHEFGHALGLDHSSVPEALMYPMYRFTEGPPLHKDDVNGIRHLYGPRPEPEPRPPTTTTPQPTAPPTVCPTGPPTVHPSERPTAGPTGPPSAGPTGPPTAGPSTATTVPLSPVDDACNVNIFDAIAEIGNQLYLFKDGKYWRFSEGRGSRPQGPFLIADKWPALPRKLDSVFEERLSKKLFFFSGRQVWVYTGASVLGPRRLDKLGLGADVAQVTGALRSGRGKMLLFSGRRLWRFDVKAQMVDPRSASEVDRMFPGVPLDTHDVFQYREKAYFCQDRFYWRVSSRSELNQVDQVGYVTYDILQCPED
Sequence of Disintegrin and metalloproteinase domain-containing protein 17 (P78536 whole entry, the tested form may be a part): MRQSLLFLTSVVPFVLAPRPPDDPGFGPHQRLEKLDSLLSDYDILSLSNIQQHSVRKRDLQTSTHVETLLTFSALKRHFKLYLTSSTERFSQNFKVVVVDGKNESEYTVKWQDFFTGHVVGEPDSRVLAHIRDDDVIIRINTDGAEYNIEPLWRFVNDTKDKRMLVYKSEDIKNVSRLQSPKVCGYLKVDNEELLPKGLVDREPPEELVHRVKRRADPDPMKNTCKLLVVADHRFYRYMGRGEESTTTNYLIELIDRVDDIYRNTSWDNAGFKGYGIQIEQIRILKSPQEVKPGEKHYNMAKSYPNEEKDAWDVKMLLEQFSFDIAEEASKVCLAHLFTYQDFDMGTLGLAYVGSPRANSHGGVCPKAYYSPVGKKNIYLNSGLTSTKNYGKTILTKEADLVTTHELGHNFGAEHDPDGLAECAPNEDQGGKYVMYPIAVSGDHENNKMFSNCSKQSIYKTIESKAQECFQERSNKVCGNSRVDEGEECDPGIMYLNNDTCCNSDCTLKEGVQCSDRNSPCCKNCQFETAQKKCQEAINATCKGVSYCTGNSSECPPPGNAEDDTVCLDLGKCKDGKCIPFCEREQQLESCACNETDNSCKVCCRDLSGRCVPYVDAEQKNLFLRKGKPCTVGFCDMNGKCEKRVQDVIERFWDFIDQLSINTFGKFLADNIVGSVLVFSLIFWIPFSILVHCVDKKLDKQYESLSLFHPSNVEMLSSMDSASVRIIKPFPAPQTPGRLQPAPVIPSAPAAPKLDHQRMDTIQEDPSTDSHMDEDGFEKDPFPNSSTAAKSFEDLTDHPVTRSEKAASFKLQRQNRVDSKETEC
Sequence of 72 kDa type IV collagenase (P08253 whole entry, the tested form may be a part): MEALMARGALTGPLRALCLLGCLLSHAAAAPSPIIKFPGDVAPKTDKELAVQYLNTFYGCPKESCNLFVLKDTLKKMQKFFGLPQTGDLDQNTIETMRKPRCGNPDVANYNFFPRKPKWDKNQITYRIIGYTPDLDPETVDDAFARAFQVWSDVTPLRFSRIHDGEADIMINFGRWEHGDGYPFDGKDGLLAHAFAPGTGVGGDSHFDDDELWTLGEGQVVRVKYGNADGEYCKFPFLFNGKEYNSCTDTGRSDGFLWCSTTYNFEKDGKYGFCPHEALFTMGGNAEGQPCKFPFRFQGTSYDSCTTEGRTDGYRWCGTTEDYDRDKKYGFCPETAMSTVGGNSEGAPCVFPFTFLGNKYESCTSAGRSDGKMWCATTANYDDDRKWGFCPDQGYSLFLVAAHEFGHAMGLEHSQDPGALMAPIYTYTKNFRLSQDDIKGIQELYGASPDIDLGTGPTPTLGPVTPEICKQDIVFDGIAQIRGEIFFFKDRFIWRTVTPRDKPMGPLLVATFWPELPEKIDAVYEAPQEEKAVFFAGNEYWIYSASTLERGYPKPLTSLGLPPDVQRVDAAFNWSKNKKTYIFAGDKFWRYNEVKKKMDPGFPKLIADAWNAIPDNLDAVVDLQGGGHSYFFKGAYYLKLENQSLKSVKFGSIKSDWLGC

SMILES	IC50 (HEK293) [nM]	also measured
CCC[C@H](C(=O)NO)[C@@H](CC(C)C)C(=O)N[C@H]1CCCCN(Cc2cccc(Oc3ccccc3)c2)C1=O	500	Ki [1]: 7 nM; Ki [2]: 4 nM; Ki (Matrilysin): 660 nM; Ki (Collagenase 3): 10 nM; Ki [3]: 1200 nM; Ki (Interstitial collagenase): 21 nM; Ki [4]: 5 nM; Ki (Stromelysin-2): 190 nM
CCC[C@H](C(=O)OC)[C@@H](CC(C)C)C(=O)N[C@H]1CCCCN(Cc2cccc(Oc3ccccc3)c2)C1=O	6000	
CCC[C@H](C(=O)NO)[C@@H](CC(C)C)C(=O)N[C@H]1CCCCN(Cc2cccc(I)c2)C1=O	3000	
CCC[C@H](C(=O)N(C)OC)[C@@H](CC(C)C)C(=O)N[C@H]1CCCCN(Cc2cccc(Oc3ccccc3)c2)C1=O	5000	
CCC[C@H](C(=O)NN)[C@@H](CC(C)C)C(=O)N[C@H]1CCCCN(Cc2cccc(Oc3ccccc3)c2)C1=O	1600	
CCC[C@H](C(N)=O)[C@@H](CC(C)C)C(=O)N[C@H]1CCCCN(Cc2cccc(Nc3ccccc3)c2)C1=O		fraction unbound [5]: 0.015; bioavailability [6]: 3%; Vss (Canis familiaris [7]): 0.4 L/kg; half-life [8]: 1 h; Cmax [9]: 17 nM; CL/F [10]: 10 mL/min/kg; IC50 [11]: 64 nM
CCC[C@H](C(N)=O)[C@@H](CC(C)C)C(=O)N[C@H]1CCCCN(Cc2cncc(-c3ccccn3)c2)C1=O	8800	
CCC[C@@H](CC(=O)NNC(=O)[C@@H](CCC)[C@@H](CC(C)C)C(=O)N[C@H]1CCCCN(Cc2cccc(Oc3ccccc3)c2)C1=O)C(=O)NO	> 10000	
CCC[C@H](C(=O)NNC(=O)[C@@H](CCC)[C@@H](CC(C)C)C(=O)N[C@H]1CCCCN(Cc2cccc(Oc3ccccc3)c2)C1=O)[C@@H](CC(C)C)C(N)=O	226	
CCC[C@H](C(=O)NOC)[C@@H](CC(C)C)C(=O)N[C@H]1CCCCN(Cc2cccc(Oc3ccccc3)c2)C1=O	5000	
CCC[C@H](C(=O)NC)[C@@H](CC(C)C)C(=O)N[C@H]1CCCCN(Cc2cccc(Oc3ccccc3)c2)C1=O	5000	
CCC[C@H](C(=O)NNC(=O)[C@@H](CC(N)=O)CC(C)C)[C@@H](CC(C)C)C(=O)N[C@H]1CCCCN(Cc2cccc(Oc3ccccc3)c2)C1=O	> 10000	
CCC[C@H](C(=O)NNC(=O)[C@H](CC(C)C)[C@@H]1CCNC1=O)[C@@H](CC(C)C)C(=O)N[C@H]1CCCCN(Cc2cccc(Oc3ccccc3)c2)C1=O	> 10000	
CCC[C@H](C(=O)O)[C@@H](CC(C)C)C(=O)N[C@H]1CCCCN(Cc2cccc(Oc3ccccc3)c2)C1=O	> 3000	
CCC[C@H](C(N)=O)[C@@H](CC(C)C)C(=O)N[C@H]1CCCCN(Cc2cncc(-c3ccc(F)c(Cl)c3)c2)C1=O	4	
CCC[C@H](C(N)=O)[C@@H](CC(C)C)C(=O)N[C@H]1CCCCN(Cc2cncc(-c3ccc(OC)cc3)c2)C1=O	32	
CCC[C@H](C(N)=O)[C@@H](CC(C)C)C(=O)N[C@H]1CCCCN(Cc2cncc(-c3ccc(C(F)(F)F)cc3)c2)C1=O	17	
CCC[C@H](C(N)=O)[C@@H](CC(C)C)C(=O)N[C@H]1CCCCN(Cc2cncc(-c3cccnc3)c2)C1=O	2200	
CCC[C@H](C(N)=O)[C@@H](CC(C)C)C(=O)N[C@H]1CCCCN(Cc2cccc(Oc3ccccc3)c2)C1=O	50	fraction unbound [5]: 0.004; bioavailability [6]: 8%; Vss (Canis familiaris [7]): 1.3 L/kg; half-life [8]: 0.5 h; Cmax [9]: 25 nM; CL/F [10]: 31.7 mL/min/kg; solubility [12]: 1 µg/mL (≈ 1.97 µM); IC50 [11]: 82 nM
CCCC(C(N)=O)C(CC(C)C)C(=O)N[C@H]1CCCCN(Cc2cccc(-c3ccc(Cl)cc3Cl)c2)C1=O (single isomer, unassigned)	14	
CCCC(C(=O)NO)C(CC(C)C)C(=O)N[C@H]1CCCCN(Cc2cccc(-c3ccccc3OC)c2)C1=O (single isomer, unassigned)	300	

SMILES	IC50 (HEK293) [nM]	also measured
CCCC(C(N)=O)C(CC(C)C)C(=O)N[C@H]1CCCCN(Cc2cccc(-c3ccc(F)c(Cl)c3)c2)C1=O (single isomer, unassigned)	17	bioavailability [13]: 25%; half-life [14]: 1.3 h; Cmax [15]: 116 nM; Vss (Canis familiaris [16]): 0.8 L/kg; solubility [12]: 0.1 µg/mL (≈ 0.184 µM); IC50 [11]: 18 nM; CL/F [17]: 6.67 mL/min/kg
CCCC(C(N)=O)C(CC(C)C)C(=O)N[C@H]1CCCCN(Cc2cccc(-c3ccccc3OC)c2)C1=O (single isomer, unassigned)	30	
CCCC(C(=O)NO)C(CC(C)C)C(=O)N[C@H]1CCCCN(Cc2cccc(-c3cccc(OC)c3)c2)C1=O (single isomer, unassigned)	600	
CCCC(C(=O)NO)C(CC(C)C)C(=O)N[C@H]1CCCCN(Cc2cccc(-c3ccc(C(F)(F)F)cc3)c2)C1=O (single isomer, unassigned)	230	
CCCC(C(=O)NO)C(CC(C)C)C(=O)N[C@H]1CCCCN(Cc2cccc(-c3cccc(F)c3)c2)C1=O (single isomer, unassigned)	180	
CCCC(C(N)=O)C(CC(C)C)C(=O)N[C@H]1CCCCN(Cc2cccc(-c3cccc(OC)c3)c2)C1=O (single isomer, unassigned)	150	
CCCC(C(N)=O)C(CC(C)C)C(=O)N[C@H]1CCCCN(Cc2cccc(-c3ccc(OC)cc3)c2)C1=O (single isomer, unassigned)	8	
CCCC(C(N)=O)C(CC(C)C)C(=O)N[C@H]1CCCCN(Cc2cccc(-c3ccc(F)cc3)c2)C1=O (single isomer, unassigned)	191	
CCCC(C(N)=O)C(CC(C)C)C(=O)N[C@H]1CCCCN(Cc2ccc(-c3ccc(C(F)(F)F)cc3)cc2)C1=O (single isomer, unassigned)	90	
CCCC(C(=O)NO)C(CC(C)C)C(=O)N[C@H]1CCCCN(Cc2cccc(-c3ccc(F)c(Cl)c3)c2)C1=O (single isomer, unassigned)	100	
CCCC(C(=O)NO)C(CC(C)C)C(=O)N[C@H]1CCCCN(Cc2cccc(-c3ccc(F)cc3)c2)C1=O (single isomer, unassigned)	470	
CCCC(C(=O)NO)C(CC(C)C)C(=O)N[C@H]1CCCCN(Cc2cccc(-c3cccc(NC(C)=O)c3)c2)C1=O (single isomer, unassigned)	> 10000	
CCCC(C(=O)NO)C(CC(C)C)C(=O)N[C@H]1CCCCN(Cc2cccc(-c3cccc(C)c3)c2)C1=O (single isomer, unassigned)	510	
CCCC(C(N)=O)C(CC(C)C)C(=O)N[C@H]1CCCCN(Cc2cccc(-c3cccc(F)c3)c2)C1=O (single isomer, unassigned)	300	
CCCC(C(=O)NO)C(CC(C)C)C(=O)N[C@H]1CCCCN(Cc2cccc(-c3ccccc3-c3cccc4ccccc34)c2)C1=O (single isomer, unassigned)	250	
CCCC(C(N)=O)C(CC(C)C)C(=O)N[C@H]1CCCCN(Cc2cccc(-c3ccc(C)cc3)c2)C1=O (single isomer, unassigned)	40	
CCCC(C(=O)NO)C(CC(C)C)C(=O)N[C@H]1CCCCN(Cc2cccc(-c3ccc(Cl)cc3Cl)c2)C1=O (single isomer, unassigned)	350	
CCCC(C(=O)NO)C(CC(C)C)C(=O)N[C@H]1CCCCN(Cc2cccc(-c3ccc(C)cc3)c2)C1=O (single isomer, unassigned)	260	
CCCC(C(=O)NO)C(CC(C)C)C(=O)N[C@H]1CCCCN(Cc2cccc(-c3ccc(OC)cc3)c2)C1=O (single isomer, unassigned)	470	
CCCC(C(N)=O)C(CC(C)C)C(=O)N[C@H]1CCCCN(Cc2cccc(-c3ccc(C(F)(F)F)cc3)c2)C1=O (single isomer, unassigned)	10	

Source: ChEMBL document CHEMBL1147000, “Synthesis and evaluation of succinoyl-caprolactam gamma-secretase inhibitors” (Bioorg Med Chem Lett, 2006)
